{"data": "Measured values of several laboratories", "target": "Ephrin type-A receptor 2 (EPHA2, Homo sapiens, UniProt P29317)", "note": "Each line is one published result; the experiments were not run side by side."}
{"Structure (SMILES)": "CSc1nc(C)c(-c2ccnc(Nc3ccc(N4CCOCC4)cc3)c2)[nH]1", "observed": "cell-free assay", "mode": "inhibitor", "tested at": "10 µM", "endpoint": "inhibition", "value": "17.1%"}
{"Structure (SMILES)": "CCN(CC)CCNC(=O)c1c(C)[nH]c(/C=C2\\C(=O)Nc3ccc(F)cc32)c1C", "observed": "enzyme activity", "mode": "inhibitor", "tested at": "0.3 µM", "endpoint": "inhibition", "value": "-12%"}
{"Structure (SMILES)": "O=C(Nc1ccc(Oc2ccc(F)cc2)cc1)N1CCc2ncccc2[C@H]1c1ccc(F)cc1", "observed": "cell-free assay", "method": "competition with immobilised ligand", "tested at": "1 µM", "endpoint": "remaining binding", "value": "100%"}
{"Structure (SMILES)": "CC(C)(C)c1nc2c(s1)c1nc(N)ncc1c1ccc(NS(=O)(=O)c3c(F)cccc3F)c(F)c12", "observed": "enzyme activity", "mode": "inhibitor", "method": "radiometric", "tested at": "1 µM", "endpoint": "remaining activity", "value": "109%"}
{"Structure (SMILES)": "Cc1ccc(C(=O)NCc2ccsc2)cc1C#Cc1cn(C(C)C)c2ncnc(N)c12", "observed": "enzyme activity", "mode": "inhibitor", "tested at": "1 µM", "endpoint": "activity vs control", "value": "2%"}
{"Structure (SMILES)": "CN(c1ccnc(CNc2nc(Nc3ccc4c(c3)CC(=O)N4)ncc2C(F)(F)F)n1)S(C)(=O)=O", "observed": "cell-free assay", "method": "competition with immobilised ligand", "tested at": "1 µM", "endpoint": "remaining binding", "value": "80%"}
{"Structure (SMILES)": "O=C1Nc2ccc(Cl)cc2C1=Cc1cc(Cl)c(O)c(Cl)c1", "observed": "cell-free assay", "tested at": "0.5 µM", "endpoint": "remaining signal", "value": "95%"}
{"Structure (SMILES)": "COc1cc2ncnc(Nc3ccc(Oc4ccccc4)c(C)c3C)c2cc1OC", "observed": "enzyme activity", "mode": "inhibitor", "tested at": "1 µM", "endpoint": "inhibition", "value": "2%"}
{"Structure (SMILES)": "Nc1ncnc2occ(-c3ccc(NC(=O)Nc4cc(C(F)(F)F)ccc4F)cc3)c12", "observed": "cell-free assay", "tested at": "20 µM", "endpoint": "remaining signal", "value": "0%"}
{"Structure (SMILES)": "CNC(=O)c1cc2c(Oc3ccc(NC(=O)C4(C(=O)Nc5ccc(F)cc5)CC4)cc3)ccnc2cc1OC", "observed": "enzyme activity", "mode": "inhibitor", "method": "radiometric", "tested at": "1 µM", "endpoint": "inhibition", "value": "96%"}
{"Structure (SMILES)": "Cc1cc(NC(=O)c2cccc3cc(-c4cccc5[nH]nc(N)c45)ccc23)ccc1F", "observed": "enzyme activity", "mode": "inhibitor", "tested at": "0.1 µM", "endpoint": "activity vs control", "value": "103%"}
{"Structure (SMILES)": "COc1cc(Nc2cnc(C#N)c(O[C@H](C)CN(C)C)n2)ncc1-c1cnn(C)c1", "observed": "enzyme activity", "mode": "inhibitor", "method": "radiometric", "tested at": "1 µM", "endpoint": "remaining activity", "value": "59%"}
{"Structure (SMILES)": "Cc1cc(-n2nc(Cc3cc(F)cc(C(F)(F)F)c3)nc2C)ccc1C(N)=O", "observed": "cell-free assay", "method": "competition with immobilised ligand", "tested at": "1 µM", "endpoint": "remaining binding", "value": "100%"}
{"Structure (SMILES)": "C[C@@H]1CCN(C(=O)CC#N)C[C@@H]1N(C)c1ncnc2[nH]ccc12", "observed": "cell-free assay", "tested at": "0.5 µM", "endpoint": "remaining signal", "value": "95.8%"}
{"Structure (SMILES)": "CC(C)(O)[C@H]1CC[C@H](Nc2ccc3ncc(-c4cccc(C(F)(F)F)c4)n3n2)CC1", "observed": "enzyme activity", "mode": "inhibitor", "tested at": "1 µM", "endpoint": "remaining activity", "value": "93.9%"}
{"Structure (SMILES)": "O=C(N1CCS(=O)(=O)CC1)N1C[C@H](c2ccc(OC(F)(F)F)cc2)C[C@H](c2nc(C3CC3)no2)C1", "observed": "cell-free assay", "method": "competition with immobilised ligand", "tested at": "1 µM", "endpoint": "remaining binding", "value": "100%"}
{"Structure (SMILES)": "FC(F)c1nc2ccccc2n1-c1nc(N2CCOCC2)nc(N2CCOCC2)n1", "observed": "enzyme activity", "mode": "inhibitor", "tested at": "10 µM", "endpoint": "remaining activity", "value": "106%"}
{"Structure (SMILES)": "O=C(Nc1cnc(Oc2ccc(F)cc2)nc1)N1CCc2ncccc2[C@@H]1c1ccc(F)cc1", "observed": "cell-free assay", "method": "competition with immobilised ligand", "tested at": "1 µM", "endpoint": "remaining binding", "value": "99%"}
{"Structure (SMILES)": "COc1ccc(COc2ccc(Cc3cnc(N)nc3N)cc2OC)cc1", "observed": "cell-free assay", "tested at": "0.5 µM", "endpoint": "remaining signal", "value": "107%"}
{"Structure (SMILES)": "Cc1sc(C(=O)NC2COC2)cc1-n1cc(NC(=O)Nc2c(F)cccc2Cl)cn1", "observed": "enzyme activity", "mode": "inhibitor", "tested at": "10 µM", "endpoint": "remaining activity", "value": "102%"}
{"Structure (SMILES)": "CS(=O)(=O)N1CCCC(NC(=O)[C@H](CCC2CCCCC2)NC(=O)c2ccc(CNc3ncnc4c3nnn4-c3ccccc3)cc2)C1 (stereo partly drawn)", "observed": "cell-free assay", "method": "competition with immobilised ligand", "tested at": "0.1 µM", "endpoint": "remaining binding", "value": "100%"}
{"Structure (SMILES)": "CNC(=O)c1cc(Oc2ccc(NC(=O)Nc3ccc(Cl)c(C(F)(F)F)c3)cc2)ccn1", "observed": "enzyme activity", "mode": "inhibitor", "tested at": "10 µM", "endpoint": "inhibition", "value": "96%"}
{"Structure (SMILES)": "CCc1ccccc1C(=O)Nc1n[nH]c2c(C)c(F)c(C3C(C#N)=C(C)N(C)C(C)=C3C#N)cc12", "observed": "cell-free assay", "method": "competition with immobilised ligand", "tested at": "1 µM", "endpoint": "remaining binding", "value": "61%"}
{"Structure (SMILES)": "CS(=O)(=O)Nc1cccc(-c2csc(NC(=O)CSc3nc4nccnc4c(=O)n3CCc3ccccc3)n2)c1", "observed": "enzyme activity", "mode": "inhibitor", "tested at": "10 µM", "endpoint": "inhibition", "value": "9%"}
{"Structure (SMILES)": "COc1cc(/C=C/C(=O)CC(=O)/C=C/c2ccc(O)c(OC)c2)ccc1O", "observed": "enzyme activity", "mode": "inhibitor", "tested at": "1 µM", "endpoint": "activity vs control", "value": "104%"}
{"Structure (SMILES)": "Cc1ccc(Nc2nccc(N(C)c3ccc4c(C)n(C)nc4c3)n2)cc1S(N)(=O)=O", "observed": "enzyme activity", "mode": "inhibitor", "tested at": "10 µM", "endpoint": "inhibition", "value": "43%"}
{"Structure (SMILES)": "Nc1nc(NC2CCCCC2)sc1C(=O)c1ccccc1", "observed": "enzyme activity", "mode": "inhibitor", "tested at": "10 µM", "endpoint": "remaining activity", "value": "110%"}
{"Structure (SMILES)": "COc1cc2nccc(Oc3ccc(NC(=O)Nc4ccc(F)cc4F)c(F)c3)c2cc1OC", "observed": "thermal stability", "method": "DSF", "tested at": "10 µM", "endpoint": "ΔTm", "value": "5 to 10 °C"}
{"Structure (SMILES)": "CN(c1ncccc1CNc1nc(Nc2ccc3c(c2)CC(=O)N3)ncc1C(F)(F)F)S(C)(=O)=O", "observed": "enzyme activity", "mode": "inhibitor", "tested at": "1 µM", "endpoint": "inhibition", "value": "29.7%"}
{"Structure (SMILES)": "CNCc1ccccc1-c1csc([C@H](C)Nc2nc(C)nc3cc(OC)c(OC)cc23)c1", "observed": "cell-free assay", "method": "competition with immobilised ligand", "tested at": "1 µM", "endpoint": "remaining binding", "value": "80%"}
